Tests used:
[1] = Hepatotoxicity in CD1 mouse assessed as increase in serum alanine aminotransferase level at 600 mg/kg, po measured after 12 hrs; assay type: toxicity, organism-based; settings: in vivo
Procedure, shortened: (§1)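 Male CD1 mice fasted 15 h, given 600 mg/kg po, then fed ad libitum for 12 h. Whole blood taken by transcardial perfusion under 5% isoflurane, without anticoagulant, clotted 0.5 h at 25 °C, spun 1000 g 5 min at 4 °C. Serum stored at −80 °C, then assayed with commercial kits. n = 5 mice per compound; vehicle 0.9% NaCl.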

Hepatocyte = experiment: Hepatotoxicity in primary human hepatocytes assessed as increase in lactate dehydrogenase release at 500 to 1000 uM measured after 3 to 12 hrs by fluorescence based analysis
[2] = Renal toxicity in CD1 mouse assessed as increase in serum creatinine level at 600 mg/kg, po measured after 12 hrs; assay type: organism-based; settings: in vivo; procedure, shortened: as §1
[3] = Hepatotoxicity in CD1 mouse assessed as increase in serum aspartate aminotransferase level at 600 mg/kg, po measured after 12 hrs; assay type: toxicity, organism-based; settings: in vivo; procedure, shortened: as §1
[4] = Hepatotoxicity in CD1 mouse assessed as increase in serum alkaline phosphatase level at 600 mg/kg, po measured after 12 hrs; assay type: toxicity, organism-based; settings: in vivo; procedure, shortened: as §1

Measured: Activity

O=C(CNS(=O)(=O)c1ccccc1C(=O)NCc1ccc(Cl)c(Cl)c1)Nc1ccc(O)cc1
Non-Toxic: all assays above

— ChEMBL document CHEMBL4706503, “A novel pipeline of 2-(benzenesulfonamide)-N-(4-hydroxyphenyl) acetamide analgesics that lack hepatotoxicity and retain antipyresis” (Eur J Med Chem, 2020)
